Screening data as filed in PubChem.
The entries come from a sample that favours hits as a whole.
HCT116 bCat-KO: beta-catenin-lacking colon tumor cell growth suppression. HCT116 beta-catenin knockout viability, CellTiter-Glo, 60 h; stronger effect = lower value. viability, % at 10 µM. 140,000 compounds, 1.5% hits;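 active = viability at or under a set limit, the compound median less 4 SD, cut at about 6% in these data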
H69AR inhibit: growth inhibitors of human H69AR lung tumor cells | H69AR lung tumor viability, ATP luminescence, 72 h; stronger effect = lower value | viability, % at 10 µM | 85,000 compounds, 6% hits;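 active = viability at or below 40%; inactive = viability above 40%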;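 note: multidrug resistant small cell line overexpressing MRP-1 efflux transporter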
PTEN del growth: growth suppressors of cells with PTEN tumor suppressor deletion | viability, % at 10 µM | 140,000 compounds, 1.2% hits | HCT116 PTEN-null viability, CellTiter-Glo, 60 h; stronger effect = lower value;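 active = viability at or below a set limit, 4 SD under the median of all tested compounds, cut at about 3.7% in these data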;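 note: PTEN knockout HCT116 line with beta catenin targeted HCT116 as companion control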
HUVEC inhibit: inhibitors of human endothelial cell proliferation; HUVEC proliferation, CellTiter-Glo luminescence, 72 h; stronger effect = lower value; viability, % at 10 µM (by protocol); 86,000 compounds, 1.1% hits; AID 648;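 active = viability at or below 30%; inactive = viability above 30%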
Phagocytosis inh: inhibitors of macrophage phagocytosis; J774A.1 macrophage IgG-bead phagocytosis, imaging; inhibition, % at 5 µM; 110,000 compounds, 0.07% hits;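 active = inhibition above the mean of the plate negative controls plus 5 SD, cut at about 13% in these data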;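 note: phagocytic index as fraction of beads internalized from green versus red external bead signal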
Lung fibro prol: blocks proliferation of human lung fibroblasts; LL 47 human lung fibroblast viability, ATP luminescence; stronger effect = lower value; viability, % at 10 µM; 85,000 compounds, 1.1% hits;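 active = viability at or below 50% in the single dose screen; inactive = viability above 50%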;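 note: compound exposure lasted 72 h before the ATP readout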
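Test system: LL 47 human lung fibroblasts; Quantity: 1,150 cells/well; Buffer or medium: IMEM plus 15% FBS; Dosing: tenfold compound dosing solution, DMSO at 0.1%; Timing: overnight cell rest, 72 h compound treatment at 37 °C; Detection: ATP-based CellTiter-Glo luminescent readout; Read-out basis: viability percentage against median untreated-cell control; Controls: cell-only wells, no compound.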
Large screens that a line does not name were inactive.

CN(C)c1ccc(NC2=C(Cl)C(=O)c3ccccc3C2=O)cc1	HCT116 bCat-KO 1.6, PTEN del growth 1.5 (no result: H69AR inhibit, HUVEC inhibit, Lung fibro prol)
CS(=O)(=O)N(Cc1ccco1)CC(O)Cn1c2ccccc2c2ccccc21 (centres undefined)	none (no result: H69AR inhibit, HUVEC inhibit, Lung fibro prol)
CCOc1ccccc1Nc1nc(-c2sc(NC(=O)c3cccc(Cl)c3)nc2C)cs1	HCT116 bCat-KO 5.1 (no result: H69AR inhibit, HUVEC inhibit, Lung fibro prol)
O=C(NCc1ccccc1)[C@@H]1C[C@H]1[C@@H](NP(=O)(c1ccccc1)c1ccccc1)c1ccccc1	none (no result: H69AR inhibit, HUVEC inhibit, Phagocytosis inh, Lung fibro prol)
O=C(COC(=O)C1c2ccccc2Oc2ccccc21)NC1CCS(=O)(=O)C1 (centres undefined)	none (no result: Phagocytosis inh)
Cc1cccc(N=Nc2ccc(O)c3ncccc23)c1	HCT116 bCat-KO 6.0 (no result: H69AR inhibit, HUVEC inhibit, Lung fibro prol)
CCc1ccc2[nH]c(=O)c(CN(Cc3ccccc3OC)Cc3nnnn3Cc3ccco3)cc2c1	H69AR inhibit 12.4
COc1c(N2CCN(C(=S)NCc3ccccc3)C(C)C2)c(F)cc2c(=O)c(C(=O)O)cn(C3CC3)c12 (centres undefined)	H69AR inhibit 2.5
O=C(c1cccc(F)c1)N1CCN(c2cccc(Cl)c2)CC1	H69AR inhibit 18.3
Cc1ccccc1-n1nnnc1Sc1nnnn1-c1ccccc1	HCT116 bCat-KO 2.0, H69AR inhibit 2.7, PTEN del growth 1.3, HUVEC inhibit 28, Lung fibro prol 21
Cc1ccc(N(CC(O)Cn2c3ccccc3c3ccccc32)S(C)(=O)=O)cc1 (centres undefined)	H69AR inhibit 31.5
CCCCn1nnc(NC(=S)NC(=O)c2ccc(-c3cccc(Cl)c3Cl)o2)n1	none (no result: H69AR inhibit, HUVEC inhibit, Lung fibro prol)
CO/N=C/NC(=O)c1c(OC)ccnc1Oc1cccc(C(F)(F)F)c1	none (no result: H69AR inhibit, HUVEC inhibit, Lung fibro prol)
Clc1ncnc2c1oc1ccccc12	HCT116 bCat-KO 4.1 (no result: H69AR inhibit, HUVEC inhibit, Lung fibro prol)
O=C(NNC(=O)c1cccnc1SCc1cccc([N+](=O)[O-])c1)c1ccc(F)cc1	none (no result: H69AR inhibit, HUVEC inhibit, Lung fibro prol)
CC1(C)CC(=O)C(C(C2=C(O)CC(C)(C)CC2=O)c2ccco2)C(=O)C1 (centres undefined)	none (no result: H69AR inhibit, HUVEC inhibit, Phagocytosis inh, Lung fibro prol)
Cc1noc(C)c1CSc1nc2ccccc2c(=O)n1-c1ccc(Cl)cc1	H69AR inhibit 14.5
COCCn1c(=S)[nH]c2cc(C(=O)N3CCN(c4ccccc4OC)CC3)ccc2c1=O	none
CCCCNC(=O)C(=O)N/N=C/c1ccc(OCC(=O)Nc2cccc(OC)c2)c(OC)c1	none (no result: H69AR inhibit, HUVEC inhibit, Lung fibro prol)
Nc1nc(NC(=O)c2cccc(S(=O)(=O)N3CCCCCC3)c2)nc(-c2ccccc2)n1	H69AR inhibit 5.3, Lung fibro prol 25
CCOc1ccc(N(CC(=O)N2CCc3ccccc32)S(=O)(=O)c2c(C)noc2C)cc1	none
O=C(NCc1cccnc1)NC(C(F)(F)F)C(F)(F)F	none
CCOC(=O)c1sc(NC(=O)c2c(C)noc2C)c(C(=O)OCC)c1C	H69AR inhibit 38 (no result: HCT116 bCat-KO, PTEN del growth, Phagocytosis inh)
CC(=O)c1ccc(-n2nncc2C(C)(C)C)cc1	none
Cc1cc(S(=O)(=O)N(Cc2ccccn2)Cc2ccco2)ccc1-n1cnnn1	none
CCCCn1c(SCc2ccc(Cl)cc2)nc2c1c(=O)[nH]c(=O)n2C	H69AR inhibit 26.7
CCCCCCOC(=O)C(C#N)c1nc2ccccc2nc1N1CCOCC1 (centres undefined)	none
O=C(Nc1ccccc1N1CCN(c2ccc(F)cc2)CC1)c1ccccc1	none
COc1ccc(NC(=O)c2cc(CN3C(=O)c4ccccc4C3=O)ccc2OC)cn1	H69AR inhibit 17 (no result: Lung fibro prol)
CCc1ccc(/C=C2\Oc3cc(OS(C)(=O)=O)ccc3C2=O)cc1	none (no result: H69AR inhibit, HUVEC inhibit, Phagocytosis inh, Lung fibro prol)
CCc1nnc(NC(=O)Cn2nc(-c3ccccc3OC)ccc2=O)s1	none (no result: Phagocytosis inh)
OCCN(CCO)Cc1ccc(Br)cc1	none (no result: Phagocytosis inh)
CCSc1ncnc2c1oc1ccccc12	none
O=C(CC(Nc1ccc(F)cc1)c1ccccc1)c1ccccc1 (centres undefined)	PTEN del growth 3.4 (no result: H69AR inhibit, HUVEC inhibit, Lung fibro prol)
O=C(CCN1CCN(c2ccccc2F)CC1)Nc1ccccc1F	none (no result: Phagocytosis inh)
Cc1cccn2c(=O)c3cc(C(=O)N4CCc5ccccc54)n(C)c3nc12	H69AR inhibit 25.3 (no result: HCT116 bCat-KO, PTEN del growth, Phagocytosis inh)
O=C(CSc1n[nH]c(-c2ccccc2)n1)c1ccc(O)c(O)c1	H69AR inhibit 27
CNc1ccc(/C=C/C(=O)c2ccc3c(c2)OCCO3)cc1[N+](=O)[O-]	none (no result: H69AR inhibit, HUVEC inhibit, Lung fibro prol)
COc1ccc2cc3cc(C(=O)Nc4cc(OC)c(OC)c(OC)c4)oc3nc2c1	none
